Reference: ChEMBL document CHEMBL2321751, “Optimization of chloronitrobenzamides (CNBs) as therapeutic leads for human African trypanosomiasis (HAT)” (J Med Chem, 2013)
pEC50: −log10 of the molar value. Values after ≈ are worked out from the molar mass of the structure shown.

Assays:
[1] = Kinetic solubility of the compound in PBS buffer at pH 7.4 after 18 hrs by UV spectrophotometric analysis; format: physicochemical; conditions: PBS buffer, pH 7.4; read-out: Kinetic_solubility
How it was run: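 Compound from a 10 mM stock was added to PBS pH 7.4 and left 18 h at room temperature. The suspension was filtered, and the filtrate was mixed 1:1 with 1-propanol. Solubility was derived from UV spectrum AUC (250–500 nm) relative to a 1-propanol/PBS reference. Run in triplicate.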

[2] = tested on: Raji; experiment: Cytotoxicity against human Raji cells after 72 hrs by Cell Titre Glo assay; format: cell-based
How it was run: (§1)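 Human cells grown to 80% confluence were plated in 384-well format and received compound dilutions by pin tool. After 72 h at 37 °C in 5% CO2, viability was measured by CellTiter-Glo luminescence.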

[3] = tested on: BJ; experiment: Cytotoxicity against human BJ cells after 72 hrs by Cell Titre Glo assay; format: cell-based; how it was run: as §1
[4] = tested on: HEK293; experiment: Cytotoxicity against HEK293 cells after 72 hrs by Cell Titre Glo assay; format: cell-based; conditions: Homo sapiens, HEK293, 72 h; how it was run: as §1
[5] = tested on: HepG2; experiment: Cytotoxicity against human HepG2 cells after 72 hrs by Cell Titre Glo assay; format: cell-based; conditions: HepG2, 72 h; how it was run: as §1
[6] = tested on: Trypanosoma brucei brucei; experiment: Antitrypanosomal activity against Trypanosoma brucei brucei 221 after 48 hrs by Cell Titre Glo assay; format: functional, organism-based; conditions: Trypanosoma brucei, 221, 48 h
How it was run: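 Bloodstream-form parasites grown in HMI-9 with 10% heat-inactivated FBS, 10% Serum Plus and penicillin/streptomycin at 37 °C, 5% CO₂, to 1 × 10⁶ cells/mL. Diluted to 1 × 10⁴ cells/mL, then dosed with a DMSO dilution series by pin transfer. Incubated 48 h at 37 °C, 5% CO₂. Viability read by CellTiter-Glo luminescence. EC₅₀ from a variable-slope sigmoidal fit. Mean of six replicates, errors as 95% CI.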

[7] = Permeability of the compound at pH 7.4 by PAMPA; format: ADME; conditions: for Papp: PAMPA, read-out: permeability; for permeability: pampa, BLD = below limit of detection
How it was run: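 Compound (10 mM DMSO stock) was diluted in system solution buffer pH 7.4 and placed in the donor chamber of a PAMPA sandwich whose membrane was coated with GIT lipid. Acceptor buffer filled the acceptor chamber, and the assembly was stirred for 30 min. Donor and acceptor UV spectra (250–500 nm) were compared with a reference to give the permeability coefficient. Run in triplicate.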

Row | SMILES | solubility kinetic at 18 h [1] [µM] | pEC50 [2] | pEC50 [3] | pEC50 [4] | pEC50 [5] | pEC50 [6] | Papp [7] [×10⁻⁶ cm/s] | permeability [7]
1 | O=C(Nc1cccc(-c2nc3ccccc3s2)c1)c1cc([N+](=O)[O-])c(O)cc1Cl | 2.2 (≈ 0.937 µg/mL) | < 4.60 | < 4.60 | < 4.60 | < 4.60 | < 4.48 | 307 | –
2 | O=C(Nc1nc(-c2cccc(F)c2)cs1)c1cc([N+](=O)[O-])ccc1Cl | 0.78 (≈ 0.295 µg/mL) | 4.96 | 4.62 | 5.06 | 4.74 | 5.46 | 3 | –
3 | O=C(Nc1nc2ccc(F)cc2s1)c1cc([N+](=O)[O-])ccc1Cl | 0.57 (≈ 0.2 µg/mL) | < 4.57 | < 4.57 | < 4.57 | < 4.57 | 5.25 | 10 | –
4 | O=C(Nc1nc2ccc(Cl)cc2s1)c1cc([N+](=O)[O-])ccc1Cl | 1.2 (≈ 0.442 µg/mL) | < 4.57 | < 4.57 | < 4.57 | < 4.57 | 5.09 | 138 | –
5 | O=C(Nc1nc2c(Cl)cccc2s1)c1cc([N+](=O)[O-])ccc1Cl | 0.72 (≈ 0.265 µg/mL) | 4.82 | < 4.57 | < 4.57 | < 4.57 | 4.92 | 242 | –
6 | O=C(Nc1ccccc1-c1nc2ccccc2s1)c1cc([N+](=O)[O-])ccc1Cl | – | < 4.57 | < 4.57 | < 4.57 | < 4.57 | < 4.48 | – | –
7 | O=C(CNc1ccc(-c2nc3ccccc3s2)cc1)c1cc([N+](=O)[O-])ccc1Cl | – | < 4.57 | < 4.57 | < 4.57 | < 4.57 | < 4.80 | – | –
8 | O=C(Nc1cccc(-c2nc3ccccc3[nH]2)c1)c1cc([N+](=O)[O-])ccc1Cl | 1.4 (≈ 0.55 µg/mL) | 4.68 | < 4.57 | < 4.57 | < 4.57 | 4.59 | 352 | –
9 | O=C(Nc1ccc(-c2ccccc2)cc1)c1cc([N+](=O)[O-])ccc1Cl | 0.12 (≈ 0.0423 µg/mL) | < 4.57 | < 4.57 | < 4.57 | < 4.57 | 5.72 | 26 | –
10 | O=C(Nc1cccc(-c2ccccc2)c1)c1cc([N+](=O)[O-])ccc1Cl | 0.41 (≈ 0.145 µg/mL) | < 4.57 | < 4.57 | 4.66 | < 4.57 | 5.92 | – | BLD
11 | Cc1ccc(-c2nc3ccccc3o2)cc1NC(=O)c1cc([N+](=O)[O-])ccc1Cl | 0.31 (≈ 0.126 µg/mL) | < 4.85 | < 4.85 | < 4.85 | < 4.85 | 7.70 | – | BLD
12 | COc1ccc(-c2nc3ccccc3o2)cc1NC(=O)c1cc([N+](=O)[O-])ccc1Cl | 0.09 (≈ 0.0381 µg/mL) | < 4.60 | < 4.60 | < 4.60 | < 4.60 | 6.92 | 274 | –
13 | Cc1cc(NC(=O)c2cc([N+](=O)[O-])ccc2Cl)cc(-c2nc3ccccc3o2)c1O | 0.09 (≈ 0.0381 µg/mL) | < 4.60 | < 4.60 | < 4.60 | < 4.60 | 6.66 | 105 | –
14 | O=C(Nc1ccc(Cl)cc1)c1cc([N+](=O)[O-])ccc1Cl | – | < 4.57 | < 4.57 | < 4.57 | < 4.57 | – | – | –
